Data reported in ChEMBL document CHEMBL1144898, “Structure-based design and synthesis of novel potent Na+,K+ -ATPase inhibitors derived from a 5alpha,14alpha-androstane scaffold as positive inotropic compounds” (J Med Chem, 2003).

Columns and labels:
[1] = target: Sodium/potassium-transporting ATPase; experiment: Inhibitory activity against Na+/K+ ATPase was determined; assay type: protein-complex assay, Canis lupus familiaris
Cavia porcellus [2] = experiment: Inotropic activity by slow intravenous infusion in anesthetized guinea pigs(Inotropic potency:dose increasing +dp/dtmax by 80%); assay type: functional
How it was run: (§1)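 Anesthetized guinea pigs given compound by slow intravenous infusion; contractility read as +dP/dtmax. Values are the maximal increase in +dP/dtmax, the dose inducing the maximum inotropic effect, and the dose raising +dP/dtmax by 80% taken from dose–response curves.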

Cavia porcellus [3] = experiment: Inotropic activity by slow intravenous infusion in anesthetized guinea pigs (dead/treated ratio = 1/3); assay type: functional
Cavia porcellus [4] = experiment: Inotropic activity by slow intravenous infusion in anesthetized guinea pigs(Maximal increase in+dp/dtmax); assay type: functional; how it was run: as §1
Cavia porcellus [5] = experiment: Inotropic activity by slow intravenous infusion in anesthetized guinea pigs(Dose inducing maximum positive inotropic effect); assay type: functional; how it was run: as §1
Cavia porcellus [6] = experiment: Inotropic activity by slow intravenous infusion in anesthetized guinea pigs (dead/treated ratio = 3/3); assay type: functional
[7] = (§2) Inotropic activity by slow intravenous infusion in anesthetized guinea pigs; assay type: organism-based, Cavia porcellus; conditions: guinea pig, in vivo, read-out: LD/ED80
Cavia porcellus [8] = experiment: Inotropic activity by slow intravenous infusion in anesthetized guinea pigs (dead/treated ratio = 1/5); assay type: functional
Cavia porcellus [9] = experiment: as §2; assay type: organism-based; conditions: guinea pig, in vivo
[10] = tested on: Sodium/potassium-transporting ATPase (Canis lupus familiaris); experiment: Inhibition activity against Na+/K+ ATPase (relative potency in comparison to digitoxigenin)
Cavia porcellus [11] = experiment: Inotropic activity by slow intravenous infusion in anesthetized guinea pigs (dead/treated ratio = 10/10); assay type: functional
Cavia porcellus [12] = experiment: Inotropic activity by slow intravenous infusion in anesthetized guinea pigs (dead/treated ratio = 7/8); assay type: functional

Row | SMILES | IC50 [1] [nM] | ED80 (Cavia porcellus [2]) [µM/kg] | Increase (Cavia porcellus [4]) [%] | EDmax (Cavia porcellus [5]) [µM/kg] | further results
1 | C[C@]12CC/C(=N/OCCCN)C[C@@H]1[C@H](O)CC1C2CC[C@]2(C)C(O)CC[C@@H]12 (stereo not given in full) | 3000 |  |  |  | 
2 | C[C@]12CCC(=NOCCN)C[C@@H]1[C@H](O)CC1C2CC[C@]2(C)C(O)CC[C@@H]12 (stereo not given in full) | 1600 |  |  |  | 
3 | C[C@]12CC/C(=N\OCCCN)C[C@@H]1[C@H](O)C[C@@H]1[C@@H]2CC[C@]2(C)C(O)CC[C@@H]12 (stereo not given in full) | 2000 | 1.58 | 99 | 7.37 | Dead/treated (Cavia porcellus [3]): 1
4 | CC(=O)NCCO/N=C1\CC[C@@]2(C)[C@H](C1)C(=O)C[C@@H]1[C@@H]2CC[C@]2(C)C(=O)CC[C@@H]12 | > 10000 |  |  |  | 
5 | C[C@]12CC/C(=N\OCCN)C[C@@H]1[C@H](O)C[C@@H]1[C@@H]2CC[C@]2(C)C(O)CC[C@@H]12 (stereo not given in full) | 2000 | 0.97 | 158 | 4.13 | Dead/treated (Cavia porcellus [6]): 3; selectivity ratio [7]: 9.6
6 | C[C@]12CC/C(=N\OCCN)C[C@@H]1C(=O)C[C@@H]1[C@@H]2CC[C@]2(C)C(O)CC[C@@H]12 (stereo not given in full) | 600 |  |  |  | 
7 | C[C@]12CC/C(=N\OCCCN)C[C@@H]1C(=O)C[C@@H]1[C@@H]2CC[C@]2(C)C(=O)CC[C@@H]12 | 800 | 6.55 | 129 | 18.2 | Dead/treated (Cavia porcellus [3]): 1
8 | C[C@]12CC/C(=N\OCCN)C[C@@H]1C(O)C[C@@H]1[C@@H]2CC[C@]2(C)C(O)CC[C@@H]12 (stereo not given in full) | 10000 |  |  |  | 
9 | C[C@]12CC/C(=N/OCCN)C[C@@H]1[C@H](O)CC1C2CC[C@]2(C)C(O)CC[C@@H]12 (stereo not given in full) | 12000 |  |  |  | 
10 | C[C@]12CCC(=NOCCN)C[C@@H]1[C@@H](O)C[C@@H]1[C@@H]2CC[C@]2(C)C(=O)CC[C@@H]12 (stereo in doubt; 22g) | 1200 | 5.3 | 207 | 54.6 | Dead/treated (Cavia porcellus [8]): 1; LD/ED80 (Cavia porcellus [9]): 17.8
11 | C[C@]12CCC(=NOCCN)C[C@@H]1[C@@H](O)C[C@@H]1[C@@H]2CC[C@]2(C)C(=O)CC[C@@H]12 (stereo in doubt; 22n) | 2500 | 14.8 | 154 | 111.2 | Dead/treated (Cavia porcellus [3]): 1; selectivity ratio [7]: 9.2
12 | C[C@H]1/C(=C/C(=O)OCCN(C)C)CCC2C1C(=O)CC1C(C)(C)[C@@H](O)CC[C@]21C (stereo not given in full) [CASSAINE] | 5000 |  |  |  | Relative potency [10]: 0.1
13 | C[C@H]1O[C@@H](O[C@H]2[C@@H](O)C[C@H](O[C@H]3[C@@H](O)C[C@H](O[C@H]4CC[C@@]5(C)[C@H](CC[C@@H]6[C@@H]5C[C@@H](O)[C@]5(C)[C@@H](C7=CC(=O)OC7)CC[C@]65O)C4)O[C@@H]3C)O[C@@H]2C)C[C@H](O)[C@@H]1O [DIGOXIN] |  | 0.41 | 127 | 0.97 | Dead/treated (Cavia porcellus [11]): 10
14 | C[C@]12CCC(=NOCCN)C[C@@H]1C(=O)C[C@@H]1[C@@H]2CC[C@]2(C)C(=O)CC[C@@H]12 [ISTAROXIME] |  | 4.84 | 190 | 17.9 | Dead/treated (Cavia porcellus [12]): 7; selectivity ratio [7]: 20.2
